Results from ChEMBL document CHEMBL4706564 (Eur J Med Chem, 2020).

Experiments:
Zaire ebolavirus = assay: Antiviral activity against Zaire ebolavirus infected in African green monkey Vero cells assessed as inhibition of viral infection by measuring […] incubated for 10 days by neutral red dye based colorimetric analysis; format: functional, organism-based
HEK-293T = assay: (§1) Cytotoxicity against human HEK293T cells incubated for 48 hrs by MTT assay; format: cell-based; settings: hek-293t, 48 h
Method in brief: (§2)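 HEK293T cells at 10⁵ cells/ml were added to two-fold compound dilutions in 10% DMEM and incubated 48 h at 37 °C, 5% CO2. MTT (5 mg/ml stock in PBS, 1/10 volume) was added for 2 h, and formazan was dissolved in DMSO before reading optical density. Each concentration was run in triplicate. CC50 was the concentration giving 50% cell death, or halving OD versus control.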

Marburgvirus [1] = assay: Antiviral activity against MARV Popp infected in African green monkey Vero cells assessed as inhibition of viral infection by measuring reduction in virus-induced cytotoxicity incubated for 10 days by neutral red dye based colorimetric analysis; format: functional, organism-based; settings: vero
[2] = Acute toxicity in ICR mouse assessed as animal death at 0.14 to 1.08 g/kg, ig and measured for 7 days; settings: in vivo, po, 168 h, dose 0.14-1.08 g/Kg, time 7 day
Method in brief: (§3)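 Outbred ICR mice, randomised into groups of 2. Each group got a single oral gavage dose of 1.08, […], 0.27 or 0.14 g/kg, given as a suspension in 10% DMSO in water at 0.1 mL/10 g. Controls received solvent only. Survival was recorded over 7 days.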

Vero = assay: (§4) Cytotoxicity against African green monkey Vero cells assessed as reduction in cell survival incubated for 10 days by neutral red dye based colorimetric analysis; settings: chlorocebus sabaeus, vero, 240 h; time 10 day
Method in brief: (§5)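 Confluent Vero monolayers received six concentrations from 3-fold serial dilutions in DMEM of DMSO-dissolved compound, plus medium without virus. After 10 days at 37 °C, 5% CO2, cells were stained with neutral red and read at 490 nm. CC50 came from a 4-parameter fit, with at least 3 analyses per compound.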

[3] = Acute toxicity in ig dosed ICR mouse; format: organism-based; settings: in vivo, po; method in brief: as §3
cells [4] = format: cell-based, HEK293T; settings: Vesicular stomatitis virus, HEK-293T
[5] = as §4; settings: chlorocebus sabaeus, Vero cells; time 10 day; method in brief: as §5
Influenza A virus = assay: Antiviral activity against Influenza A virus (H1N1); format: functional, organism-based
cells [6] = format: cell-based, Ebolavirus, HEK293T; settings: Orthoebolavirus, Mayinga, HEK-293T
Marburgvirus [7] = assay: Antiviral activity against VSV-G pseudotyped MARV infected in human HeLa cells; format: functional, organism-based; settings: Orthomarburgvirus
Ebolavirus [8] = assay: Antiviral activity against VSV-G pseudotyped EBOV infected in human HeLa cells; format: functional, organism-based; settings: Orthoebolavirus
Ebolavirus [9] = assay: Antiviral activity against eGFP-positive VSV-G pseudotyped EBOV infected in human U2OS cells assessed as reduction in virus entry cells pre-incubed with compound for 1 hr followed by viral infection and measured after 12 to 14 hrs by fluorescence microscopic analysis; format: functional, organism-based; settings: Orthoebolavirus
[10] = as §1; format: cell-based, HEK-293T; settings: HEK293T cells; method in brief: as §2
in vitro = settings: human, HEK293T cells

| SMILES | IC50 (Zaire ebolavirus; vero, read-out: IC50) [µM] | CC50 (HEK-293T) [µM] | IC50 (Marburgvirus [1]; read-out: IC50) [µM] | CC50 (Vero) [µM] | IC50 (cells [4]) [µM] | CC50 at 240 h [5] [µM] | IC50 (Influenza A virus) [µM] | IC50 (cells [6]) [µM] | other results |
| --- | --- | --- | --- | --- | --- | --- | --- | --- | --- |
| CC1(C)[C@H]2CC[C@]1(C)[C@H](OC(=O)CCN1CCCCC1)C2.Cl | 9.1 | 87 | 18.1 | 279 | – | – | – | – | Activity [2]: Non-Toxic; LD50 [3]: > 1000 mg/kg |
| CC1(C)[C@H]2CC[C@]1(C)[C@H](OC(=O)CCN1CCCCC1)C2 | 47.5 | 290 | 3.7 | – | 93 | 443 | 7.8 | – | – |
| CC1CCN(CCC(=O)O[C@@H]2C[C@@H]3CC[C@@]2(C)C3(C)C)CC1 [listing 1 of 2 here] | 64.7 | 69.8 | 5.7 | 144 | – | – | – | – | – |
| CC1CCN(CCC(=O)O[C@@H]2C[C@@H]3CC[C@@]2(C)C3(C)C)CC1 [listing 2 of 2 here] | – | 280 | 2.2 | 69.3 | – | – | 15.3 | 0.3 | IC50 (Zaire ebolavirus; Zaire ebolavirus, Vero, 240 h, read-out: IC50): 54.3 µM |
| O=[N+]([O-])c1cc(S(=O)(=O)NCCN2CCOCC2)ccc1Sc1nnnn1-c1ccccc1 | – | – | – | – | – | – | – | – | IC50 (Marburgvirus [7]): 12.9 µM; IC50 (Ebolavirus [8]): 1.9 µM |
| CCCNC(=O)[C@@H]1O[C@H]1C(=O)N[C@@H](Cc1ccc(C)cc1)C(=O)N[C@H](C(=O)N1CCN(Cc2ccccc2)CC1)c1ccccc1 | – | – | – | – | – | – | – | – | IC50 (Ebolavirus [9]): 0.07 µM |
| N#Cc1c(NCCN)nc(-c2ccccc2)c2c1CCCC2 | – | – | – | – | – | – | – | – | IC50 (Marburgvirus [7]): 6.2 µM; IC50 (Ebolavirus [8]): 24.4 µM |
| CN1CCN(CCC(=O)O[C@@H]2C[C@@H]3CC[C@@]2(C)C3(C)C)CC1 | – | – | – | – | 173 | 61.4 | 1.9 | 0.3 | IC50 (Zaire ebolavirus; vero): Not Active; CC50 at 48 h [10]: 282 µM; selectivity ratio (in vitro): 870; IC50 (Marburgvirus [1]): Not Active |
| CC1(C)[C@H]2CC[C@]1(C)[C@H](OC(=O)CCN1CCOCC1)C2 | – | – | – | – | 320 | 122 | 12.2 | 8.5 | IC50 (Zaire ebolavirus; vero): Not Active; CC50 at 48 h [10]: 305 µM; selectivity ratio (in vitro): 36; IC50 (Marburgvirus [1]): Not Active |
